Assay results as given in ChEMBL document CHEMBL4834416, “The Discovery of Novel ACA Derivatives as Specific TRPM2 Inhibitors that Reduce Ischemic Injury Both In Vitro and In Vivo” (J Med Chem, 2021).
The source made the active and inactive calls. No cut-off for these calls is given here.

Key:
[1] = target: T1, Transient receptor potential cation channel subfamily M member 2 (Homo sapiens, UniProt O94759); test: Inhibition of human TRPM2 expressed in HEK293T cells assessed as blocked of ADPR-activated current by whole cell patch clamp electrophysiology; assay type: cell-based
SH-SY5Y [2] = test: Cytotoxicity against human SH-SY5Y cells assessed as toxicity at 30 uM incubated for 24 hrs by CCK-8 assay; assay type: cell-based
Summary of the method: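 SH-SY5Y cells were seeded at 2 × 10⁴ per well and grown 12 h at 37 °C. They were then treated with compound (1–30 μM) under normoxic, normal-glucose conditions for 24 h. CCK-8 (10%) was added for 2 h at 37 °C and OD450 read. Viability was taken relative to untreated control after blank subtraction, with three replicate wells.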

[3] = target: Transient receptor potential cation channel subfamily M member 8 (Homo sapiens, UniProt Q7Z2W7); test: Inhibition of human TRPM8 expressed in HEK293T cells assessed as blocked of menthol-activated current at 10 uM by whole cell patch clamp electrophysiology relative to control; assay type: cell-based
Summary of the method: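 Whole-cell patch clamp was run at room temperature on HEK293T cells transiently cotransfected with human TRPM8 plus GFP, 24–48 h before recording. ECS was 145 NaCl, 5.6 KCl, 2 MgCl₂, 1.2 CaCl₂, 10 HEPES, pH 7.2. Current was activated with 1 mM menthol, and compound was perfused at least 60 s after it stabilized. Inhibition was calculated relative to stable agonist current minus residual current; n = 3–6.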

Phospholipase A2 [4] = target: T2, Phospholipase A2 (Homo sapiens, UniProt P04054); test: Inhibition of PLA2 (unknown origin) using soybean phosphatidylcholine as substrate at 10 uM preincubated for 30 mins followed incubated for 60 mins after substrate addition by microplate reader relative to control
Summary of the method: (§1)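 PLA2 (4 μg/L in PBS) was preincubated 30 min at 37 °C with inhibitor in 125 mM Tris. Substrate was then added for 60 min: soybean phosphatidylcholine with Tris, CaCl₂, sodium deoxycholate and 0.5% Triton X-100. Liberated free fatty acids were quantified colorimetrically at OD550. Results are % inhibition versus enzyme without inhibitor, n = 3.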

Phospholipase A2 [5] = target: T2, Phospholipase A2; test: Inhibition of PLA2 (unknown origin) using soybean phosphatidylcholine as substrate at 3 uM preincubated for 30 mins followed incubated for 60 mins after substrate addition by microplate reader relative to control; summary of the method: as §1
SH-SY5Y [6] = test: Neuroprotective activity against oxygen glucose deprivation/reperfusion-induced cell death in human SH-SY5Y cells assessed as cell viability at 1 to 30 uM […] by CCK8 assay relative to control; assay type: functional; conditions: dose 1-30 µM
[7] = Half life in C57BL/6 mouse plasma at 3 mg/kg, iv by LC-MS/MS analysis; assay type: ADME, organism-based
[8] = Cmax in C57BL/6 mouse plasma at 3 mg/kg, iv by LC-MS/MS analysis; assay type: ADME, organism-based; parameters: route intravenous, dose 3 mg/kg
[9] = AUC (0 to infinitive) in C57BL/6 mouse plasma at 3 mg/kg, iv by LC-MS/MS analysis; assay type: ADME, organism-based; parameters: time infinity, route intravenous, dose 3 mg/kg
[10] = Half life in C57BL/6 mouse plasma at 100 mg/kg, IG by LC-MS/MS analysis; assay type: ADME, organism-based; conditions: po
[11] = Cmax in C57BL/6 mouse plasma at 100 mg/kg, IG by LC-MS/MS analysis; assay type: ADME, organism-based; parameters: route […], dose 100 mg/kg; conditions: po
[12] = Half life in C57BL/6 mouse plasma at 0.3 mg/kg, iv by LC-MS/MS analysis; assay type: ADME, organism-based
[13] = Half life in C57BL/6 mouse plasma at 1 mg/kg, iv by LC-MS/MS analysis; assay type: ADME, organism-based
[14] = Half life in C57BL/6 mouse plasma at 10 mg/kg, IG by LC-MS/MS analysis; assay type: ADME, organism-based; conditions: po
[15] = Tmax in C57BL/6 mouse plasma at 0.3 mg/kg, iv by LC-MS/MS analysis; assay type: ADME, organism-based
[16] = Tmax in C57BL/6 mouse plasma at 10 mg/kg, IG by LC-MS/MS analysis; assay type: ADME, organism-based; conditions: po
[17] = Cmax in C57BL/6 mouse plasma at 0.3 mg/kg, iv by LC-MS/MS analysis; assay type: ADME, organism-based; parameters: route intravenous, dose 0.3 mg/kg
[18] = Cmax in C57BL/6 mouse plasma at 10 mg/kg, IG by LC-MS/MS analysis; assay type: ADME, organism-based; parameters: route […], dose 10 mg/kg; conditions: po
[19] = AUC (0 to t) in C57BL/6 mouse plasma at 10 mg/kg, IG by LC-MS/MS analysis; assay type: ADME, organism-based; parameters: dose 10 mg/kg; conditions: po
[20] = AUC (0 to infinitive) in C57BL/6 mouse plasma at 0.3 mg/kg, iv by LC-MS/MS analysis; assay type: ADME, organism-based; parameters: time infinity, route intravenous, dose 0.3 mg/kg
[21] = AUC (0 to infinitive) in C57BL/6 mouse plasma at 1 mg/kg, iv by LC-MS/MS analysis; assay type: ADME, organism-based; parameters: time infinity, route intravenous, dose 1 mg/kg
[22] = AUC (0 to infinitive) in C57BL/6 mouse plasma at 10 mg/kg, IG by LC-MS/MS analysis; assay type: ADME, organism-based; parameters: route […], time infinity, dose 10 mg/kg; conditions: po
[23] = Clearance in C57BL/6 mouse plasma at 0.3 mg/kg, iv by LC-MS/MS analysis; assay type: ADME, organism-based
[24] = Clearance in C57BL/6 mouse plasma at 1 mg/kg, iv by LC-MS/MS analysis; assay type: ADME, organism-based
[25] = MRT in C57BL/6 mouse plasma at 0.3 mg/kg, iv by LC-MS/MS analysis; assay type: ADME, organism-based
[26] = MRT in C57BL/6 mouse plasma at 1 mg/kg, iv by LC-MS/MS analysis; assay type: ADME, organism-based
[27] = MRT in C57BL/6 mouse plasma at 10 mg/kg, IG by LC-MS/MS analysis; assay type: ADME, organism-based; conditions: po
[28] = Oral bioavailability in C57BL/6 mouse plasma at 0.3 mg/kg, IG by LC-MS/MS analysis; assay type: ADME, organism-based
[29] = Oral bioavailability in C57BL/6 mouse plasma at 1 mg/kg, IG by LC-MS/MS analysis; assay type: ADME, organism-based
Mus musculus [30] = test: Neuroprotective activity in mouse model of transient middle cerebral artery occlusion-induced cerebral ischemia-reperfusion injury assessed as reduction in infarct volume at 3 mg/kg, iv treated for 3 hrs after onset of reperfusion by TTC staining based assay (reference value: 57.6 +/- 4.9%); assay type: functional; parameters: scale not given: the % may be the effect or the level left
Mus musculus [31] = test: Neuroprotective activity in mouse model of transient middle cerebral artery occlusion-induced cerebral ischemia-reperfusion injury assessed as reduction in infarct volume at 0.3 mg/kg, iv treated for 3 hrs after onset of reperfusion by TTC staining based assay (reference value: 52 +/- 1.7%); assay type: functional; parameters: scale not given: the % may be the effect or the level left
Mus musculus [32] = test: Neuroprotective activity in mouse model of transient middle cerebral artery occlusion-induced cerebral ischemia-reperfusion injury assessed as reduction neurological score at 3 mg/kg, iv treated for 3 hrs after onset of reperfusion by TTC staining based assay (reference value: 2.4 +/- 0.5); assay type: functional
Mus musculus [33] = test: Neuroprotective activity in mouse model of transient middle cerebral artery occlusion-induced cerebral ischemia-reperfusion injury assessed as reduction neurological score at 1 mg/kg, iv treated for 3 hrs after onset of reperfusion by TTC staining based assay relative to control; assay type: functional, organism-based
[34] = target: T1, Transient receptor potential cation channel subfamily M member 2; test: Inhibition of human TRPM2 expressed in HEK293T cells assessed as suppression of H2O2-induced calcium flux at 1 uM measured after 30 mins by Fluo-3/AM assay; assay type: cell-based

T2 sequence (P04054 23-148 limits assumed): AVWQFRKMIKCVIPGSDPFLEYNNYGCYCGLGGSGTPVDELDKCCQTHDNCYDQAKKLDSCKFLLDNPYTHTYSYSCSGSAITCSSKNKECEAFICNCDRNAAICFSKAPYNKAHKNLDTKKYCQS
T1 sequence (O94759 whole entry): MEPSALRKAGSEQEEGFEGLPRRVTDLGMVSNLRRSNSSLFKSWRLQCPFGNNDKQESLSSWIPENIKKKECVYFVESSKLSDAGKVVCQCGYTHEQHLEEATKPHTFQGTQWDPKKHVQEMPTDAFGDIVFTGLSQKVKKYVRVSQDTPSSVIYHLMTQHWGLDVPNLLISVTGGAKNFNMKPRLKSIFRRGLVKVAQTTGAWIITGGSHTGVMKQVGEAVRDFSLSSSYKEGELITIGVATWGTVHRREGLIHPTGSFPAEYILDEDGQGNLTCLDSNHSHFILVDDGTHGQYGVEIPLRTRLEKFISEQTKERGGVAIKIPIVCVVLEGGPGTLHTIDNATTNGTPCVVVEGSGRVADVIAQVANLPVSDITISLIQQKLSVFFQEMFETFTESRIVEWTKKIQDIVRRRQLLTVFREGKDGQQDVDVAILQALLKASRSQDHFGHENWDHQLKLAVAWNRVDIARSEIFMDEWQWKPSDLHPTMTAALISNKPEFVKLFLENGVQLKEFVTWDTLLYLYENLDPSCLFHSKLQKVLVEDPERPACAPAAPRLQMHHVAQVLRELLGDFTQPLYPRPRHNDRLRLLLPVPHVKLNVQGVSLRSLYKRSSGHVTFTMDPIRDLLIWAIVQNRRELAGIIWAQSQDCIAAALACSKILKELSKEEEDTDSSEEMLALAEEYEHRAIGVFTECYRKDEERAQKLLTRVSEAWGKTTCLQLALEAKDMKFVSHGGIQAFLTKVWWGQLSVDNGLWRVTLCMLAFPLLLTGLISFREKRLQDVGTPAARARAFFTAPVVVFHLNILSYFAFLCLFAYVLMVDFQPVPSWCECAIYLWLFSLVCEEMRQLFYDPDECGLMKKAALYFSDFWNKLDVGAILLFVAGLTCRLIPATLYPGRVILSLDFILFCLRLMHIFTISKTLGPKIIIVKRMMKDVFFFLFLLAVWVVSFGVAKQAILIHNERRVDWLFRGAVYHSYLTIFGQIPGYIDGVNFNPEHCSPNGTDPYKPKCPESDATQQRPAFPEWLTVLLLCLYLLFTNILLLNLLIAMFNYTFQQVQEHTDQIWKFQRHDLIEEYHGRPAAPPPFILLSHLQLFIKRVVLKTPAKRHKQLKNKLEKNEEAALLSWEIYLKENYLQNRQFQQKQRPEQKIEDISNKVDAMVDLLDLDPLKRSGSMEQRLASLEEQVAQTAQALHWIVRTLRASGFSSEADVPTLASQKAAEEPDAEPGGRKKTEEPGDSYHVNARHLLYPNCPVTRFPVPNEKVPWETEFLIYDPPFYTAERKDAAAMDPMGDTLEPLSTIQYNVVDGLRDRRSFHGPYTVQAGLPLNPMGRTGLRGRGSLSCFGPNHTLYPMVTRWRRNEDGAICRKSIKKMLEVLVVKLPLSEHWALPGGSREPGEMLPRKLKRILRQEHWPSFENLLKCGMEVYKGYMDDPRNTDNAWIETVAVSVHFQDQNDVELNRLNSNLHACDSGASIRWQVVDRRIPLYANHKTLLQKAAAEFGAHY
Sequence of Transient receptor potential cation channel subfamily M member 8 (Q7Z2W7 whole entry, looked up, the tested form may be a part): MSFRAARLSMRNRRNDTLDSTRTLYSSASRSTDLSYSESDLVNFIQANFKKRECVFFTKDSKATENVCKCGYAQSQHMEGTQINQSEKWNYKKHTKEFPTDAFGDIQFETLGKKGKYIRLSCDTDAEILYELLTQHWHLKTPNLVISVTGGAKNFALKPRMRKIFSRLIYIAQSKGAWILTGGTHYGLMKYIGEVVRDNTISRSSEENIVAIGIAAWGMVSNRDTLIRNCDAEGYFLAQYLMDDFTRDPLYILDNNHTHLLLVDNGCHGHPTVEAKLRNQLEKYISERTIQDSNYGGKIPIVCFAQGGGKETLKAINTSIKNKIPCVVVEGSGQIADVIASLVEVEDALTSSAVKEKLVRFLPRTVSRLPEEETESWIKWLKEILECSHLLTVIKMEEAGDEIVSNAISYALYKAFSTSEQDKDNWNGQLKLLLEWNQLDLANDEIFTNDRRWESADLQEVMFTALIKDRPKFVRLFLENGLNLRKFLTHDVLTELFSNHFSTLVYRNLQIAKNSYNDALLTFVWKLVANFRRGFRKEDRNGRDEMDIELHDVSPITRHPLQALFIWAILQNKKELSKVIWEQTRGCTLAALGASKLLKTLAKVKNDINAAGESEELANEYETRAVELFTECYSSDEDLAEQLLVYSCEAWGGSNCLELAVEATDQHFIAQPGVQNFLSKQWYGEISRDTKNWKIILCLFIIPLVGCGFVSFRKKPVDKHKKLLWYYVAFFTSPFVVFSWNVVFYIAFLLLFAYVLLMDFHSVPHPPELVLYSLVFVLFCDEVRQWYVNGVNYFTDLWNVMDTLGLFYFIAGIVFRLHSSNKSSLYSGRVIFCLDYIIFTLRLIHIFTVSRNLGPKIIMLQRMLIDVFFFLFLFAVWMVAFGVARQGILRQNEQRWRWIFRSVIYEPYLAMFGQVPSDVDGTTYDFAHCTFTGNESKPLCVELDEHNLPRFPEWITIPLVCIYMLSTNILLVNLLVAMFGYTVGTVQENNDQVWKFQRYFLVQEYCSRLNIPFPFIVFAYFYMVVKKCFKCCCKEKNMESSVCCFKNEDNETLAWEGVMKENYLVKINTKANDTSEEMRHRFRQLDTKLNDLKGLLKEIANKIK

Which IC50 [1] does the source give for O=C(/C=C/c1ccc(-c2cccc(C(F)(F)F)c2)cc1)Nc1ccccc1C(=O)O here?
The IC50 was 788 nM.

And the Activity (SH-SY5Y [2])?
The Activity was under 10%.

And the inhibition [3]?
Its inhibition is 22.6%.

What about the inhibition (Phospholipase A2 [4]) of the same compound?
The inhibition was 14.8%.

What about the inhibition (Phospholipase A2 [5]) of the same compound?
Its inhibition is 7.8%.

And the Activity (SH-SY5Y [6])?
The Activity was 80%.

What about the half-life [7] of the same compound?
The half-life was 1.34 h.

And the Cmax [8]?
The Cmax was 24300 ng/mL.

What about the AUC(0-inf) [9] of the same compound?
The AUC(0-inf) was 40900 ng·h/mL.

What about the half-life [10] of the same compound?
The half-life was 3.62 h.

And the Cmax [11]?
The Cmax was 168000 ng/mL.

What about the half-life [12] of the same compound?
The half-life was 0.93 h.

And the half-life [13]?
Its half-life is 1.7 h.

And the half-life [14]?
The half-life was 1.42 h.

What about the Tmax [15] of the same compound?
The Tmax was 4.8 min.

And the Tmax [16]?
The Tmax was 0.5 h.

What about the Cmax [17] of the same compound?
Its Cmax is 5070 ng/mL.

And the Cmax [18]?
Its Cmax is 58400 ng/mL.

What about the AUC(0-t) [19] of the same compound?
The AUC(0-t) was 157000 ng·h/mL.

What about the AUC(0-inf) [20] of the same compound?
The AUC(0-inf) was 5450 ng·h/mL.

And the AUC(0-inf) [21]?
The AUC(0-inf) was 18900 ng·h/mL.

What about the AUC(0-inf) [22] of the same compound?
The AUC(0-inf) was 160000 ng·h/mL.

What about the clearance [23] of the same compound?
The clearance was 0.917 mL/min/kg.

What about the clearance [24] of the same compound?
Its clearance is 0.882 mL/min/kg.

And the MRT [25]?
Its MRT is 1.19 h.

And the MRT [26]?
Its MRT is 1.7 h.

What about the MRT [27] of the same compound?
Its MRT is 2.25 h.

And the bioavailability [28]?
The bioavailability was 90.4%.

What about the bioavailability [29] of the same compound?
Its bioavailability is 84.8%.

And the Activity (Mus musculus [30])?
The Activity was 38.9%.

What about the Activity (Mus musculus [31]) of the same compound?
Its Activity is 39.8%.

What about the Activity (Mus musculus [32]) of the same compound?
Its Activity is 1.8.

What about the Activity (Mus musculus [33]) of the same compound?
Its Activity is “inactive”.

And the inhibition [34]?
Its inhibition is over 45%.
